Assay results from ChEMBL document CHEMBL2417369, “Synthesis and evaluation of heteroaryl substituted diazaspirocycles as scaffolds to probe the ATP-binding site of protein kinases” (Bioorg Med Chem, 2013).

How the values were obtained:
[1] = tested on: Fibroblast growth factor receptor 2 (Homo sapiens), P21802 [N549H]; assay: Inhibition of FGFR2 N549H mutant (unknown origin) at 30 uM by microfluidic mobility shift assay relative to control
Procedure, shortened: (§1)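 Single-point screen at 30 µM test compound across a 24-kinase panel in a microfluidic assay format. ATP was set near each enzyme's Km,[ATP]. […] The pan-AGC inhibitor H-89 served as an internal control on every assay plate.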

[2] = molecular target: Ribosomal protein S6 kinase beta-1 (Homo sapiens) (UniProt P23443); assay: Inhibition of p70S6K (unknown origin) at 30 uM by microfluidic mobility shift assay relative to control
Chain of Ribosomal protein S6 kinase beta-1 (Homo sapiens) (P23443 whole entry, looked up): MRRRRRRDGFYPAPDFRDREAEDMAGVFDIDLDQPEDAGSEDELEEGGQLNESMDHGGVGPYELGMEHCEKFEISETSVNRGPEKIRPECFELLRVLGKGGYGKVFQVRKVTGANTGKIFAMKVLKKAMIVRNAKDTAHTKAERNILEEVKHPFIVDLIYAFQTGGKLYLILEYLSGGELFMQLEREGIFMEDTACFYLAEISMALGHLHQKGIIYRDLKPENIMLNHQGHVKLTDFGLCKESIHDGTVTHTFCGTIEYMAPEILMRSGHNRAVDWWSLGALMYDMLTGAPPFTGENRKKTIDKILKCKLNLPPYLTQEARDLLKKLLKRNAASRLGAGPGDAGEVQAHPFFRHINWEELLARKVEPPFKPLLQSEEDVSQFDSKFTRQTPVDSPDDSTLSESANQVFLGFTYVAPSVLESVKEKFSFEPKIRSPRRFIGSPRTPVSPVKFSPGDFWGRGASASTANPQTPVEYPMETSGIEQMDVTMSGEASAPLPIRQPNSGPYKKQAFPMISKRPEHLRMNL
Procedure, shortened: (§2)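 Single-point screen against a 24-kinase panel in a commercial microfluidic assay format. Compounds were tested at 30 µM, with ATP at approximately the Km,[ATP] of each enzyme. H-89 was included on each assay plate as an internal control.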

[3] = molecular target: Mitogen-activated protein kinase 11 (Homo sapiens) (UniProt Q15759); assay: Inhibition of p38beta-2 (unknown origin) at 30 uM by microfluidic mobility shift assay relative to control; procedure, shortened: as §2
Chain of Mitogen-activated protein kinase 11 (Homo sapiens) (Q15759 whole entry): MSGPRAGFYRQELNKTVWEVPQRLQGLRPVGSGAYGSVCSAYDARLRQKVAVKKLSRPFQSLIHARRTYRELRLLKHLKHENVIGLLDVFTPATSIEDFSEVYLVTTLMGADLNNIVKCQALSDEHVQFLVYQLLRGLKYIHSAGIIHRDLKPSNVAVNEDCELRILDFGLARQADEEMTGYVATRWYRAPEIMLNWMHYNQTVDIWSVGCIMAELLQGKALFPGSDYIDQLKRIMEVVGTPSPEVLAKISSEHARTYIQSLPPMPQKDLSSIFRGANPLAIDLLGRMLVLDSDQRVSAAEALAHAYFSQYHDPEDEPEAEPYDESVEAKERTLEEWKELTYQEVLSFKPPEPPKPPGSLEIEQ

[4] = molecular target: Serine/threonine-protein kinase MARK1 (Homo sapiens) (UniProt Q9P0L2); assay: Inhibition of MARK1 (unknown origin) at 30 uM by microfluidic mobility shift assay relative to control; procedure, shortened: as §1
Chain of Serine/threonine-protein kinase MARK1 (Homo sapiens) (Q9P0L2 whole entry, looked up): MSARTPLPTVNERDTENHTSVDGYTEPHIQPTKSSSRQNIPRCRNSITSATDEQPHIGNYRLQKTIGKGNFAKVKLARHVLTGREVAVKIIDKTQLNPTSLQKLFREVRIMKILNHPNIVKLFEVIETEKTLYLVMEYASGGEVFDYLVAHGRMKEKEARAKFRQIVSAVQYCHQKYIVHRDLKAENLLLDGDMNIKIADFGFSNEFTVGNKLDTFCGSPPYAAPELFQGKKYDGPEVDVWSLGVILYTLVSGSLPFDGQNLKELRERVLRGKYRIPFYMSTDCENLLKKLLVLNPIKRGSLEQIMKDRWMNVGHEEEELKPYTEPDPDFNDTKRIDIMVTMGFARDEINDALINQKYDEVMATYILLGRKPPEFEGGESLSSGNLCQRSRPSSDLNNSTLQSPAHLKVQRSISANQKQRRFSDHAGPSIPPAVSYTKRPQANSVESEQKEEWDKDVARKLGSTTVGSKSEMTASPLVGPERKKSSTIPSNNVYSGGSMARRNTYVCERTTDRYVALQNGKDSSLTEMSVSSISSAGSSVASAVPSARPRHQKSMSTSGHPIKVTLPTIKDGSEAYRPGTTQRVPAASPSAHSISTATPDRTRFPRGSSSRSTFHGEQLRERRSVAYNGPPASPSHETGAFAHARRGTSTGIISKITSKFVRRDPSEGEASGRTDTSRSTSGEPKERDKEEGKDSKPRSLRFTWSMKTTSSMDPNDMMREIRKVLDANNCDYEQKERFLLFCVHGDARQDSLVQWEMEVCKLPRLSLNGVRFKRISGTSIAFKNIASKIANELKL

[5] = molecular target: T1, MAP kinase-activated protein kinase 5 (Homo sapiens) (UniProt Q8IW41); assay: Inhibition of PRAK (unknown origin) at 30 uM by microfluidic mobility shift assay relative to control; procedure, shortened: as §2
T1 sequence (whole entry): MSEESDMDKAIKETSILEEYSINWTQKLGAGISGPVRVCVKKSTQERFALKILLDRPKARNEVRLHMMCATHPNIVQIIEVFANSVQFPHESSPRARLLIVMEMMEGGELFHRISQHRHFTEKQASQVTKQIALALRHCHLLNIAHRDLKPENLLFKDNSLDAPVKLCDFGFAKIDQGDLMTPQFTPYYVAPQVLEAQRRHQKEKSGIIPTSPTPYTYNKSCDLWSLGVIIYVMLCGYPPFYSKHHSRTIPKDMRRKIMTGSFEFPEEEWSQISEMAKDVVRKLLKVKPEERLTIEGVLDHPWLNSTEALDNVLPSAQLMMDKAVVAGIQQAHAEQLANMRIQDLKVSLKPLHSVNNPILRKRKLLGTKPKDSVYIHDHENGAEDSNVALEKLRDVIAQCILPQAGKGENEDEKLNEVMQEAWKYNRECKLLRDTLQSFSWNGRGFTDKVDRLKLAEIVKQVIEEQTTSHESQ

[6] = tested on: T2, Receptor-type tyrosine-protein kinase FLT3 (Homo sapiens), P36888 [D835Y]; assay: Inhibition of FLT3 D835Y mutant (unknown origin) at 30 uM by microfluidic mobility shift assay relative to control; procedure, shortened: as §1
T2 sequence (whole entry): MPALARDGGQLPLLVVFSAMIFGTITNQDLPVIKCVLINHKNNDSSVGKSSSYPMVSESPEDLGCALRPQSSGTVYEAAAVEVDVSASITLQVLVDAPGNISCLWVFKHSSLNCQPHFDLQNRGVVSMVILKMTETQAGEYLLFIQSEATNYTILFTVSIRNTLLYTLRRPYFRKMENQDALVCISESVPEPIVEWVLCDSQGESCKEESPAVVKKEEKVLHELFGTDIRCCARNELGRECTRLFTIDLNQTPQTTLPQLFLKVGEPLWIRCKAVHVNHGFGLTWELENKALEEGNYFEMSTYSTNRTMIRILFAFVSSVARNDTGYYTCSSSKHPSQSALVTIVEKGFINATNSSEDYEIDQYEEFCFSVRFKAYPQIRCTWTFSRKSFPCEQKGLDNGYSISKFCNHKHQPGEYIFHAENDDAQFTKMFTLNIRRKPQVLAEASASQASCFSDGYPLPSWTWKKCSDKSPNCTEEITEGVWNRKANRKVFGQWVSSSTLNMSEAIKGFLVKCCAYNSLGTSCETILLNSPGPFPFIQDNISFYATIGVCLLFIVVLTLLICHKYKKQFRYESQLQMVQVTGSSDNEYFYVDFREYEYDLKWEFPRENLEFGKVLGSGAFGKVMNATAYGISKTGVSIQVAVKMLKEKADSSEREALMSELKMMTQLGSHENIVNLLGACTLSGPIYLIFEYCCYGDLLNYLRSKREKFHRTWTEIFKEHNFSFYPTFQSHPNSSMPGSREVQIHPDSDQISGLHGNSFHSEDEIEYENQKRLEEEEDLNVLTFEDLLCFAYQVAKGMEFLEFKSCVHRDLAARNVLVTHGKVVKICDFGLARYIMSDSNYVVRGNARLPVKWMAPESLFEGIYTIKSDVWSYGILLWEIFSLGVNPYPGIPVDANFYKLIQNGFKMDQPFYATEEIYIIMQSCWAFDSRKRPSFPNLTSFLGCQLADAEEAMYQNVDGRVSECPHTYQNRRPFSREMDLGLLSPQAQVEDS

[7] = molecular target: Rho-associated protein kinase 2 (Homo sapiens) (UniProt O75116); assay: Inhibition of ROCK2 (unknown origin) at 30 uM by microfluidic mobility shift assay relative to control; procedure, shortened: as §2
Chain of Rho-associated protein kinase 2 (Homo sapiens) (O75116 whole entry, looked up): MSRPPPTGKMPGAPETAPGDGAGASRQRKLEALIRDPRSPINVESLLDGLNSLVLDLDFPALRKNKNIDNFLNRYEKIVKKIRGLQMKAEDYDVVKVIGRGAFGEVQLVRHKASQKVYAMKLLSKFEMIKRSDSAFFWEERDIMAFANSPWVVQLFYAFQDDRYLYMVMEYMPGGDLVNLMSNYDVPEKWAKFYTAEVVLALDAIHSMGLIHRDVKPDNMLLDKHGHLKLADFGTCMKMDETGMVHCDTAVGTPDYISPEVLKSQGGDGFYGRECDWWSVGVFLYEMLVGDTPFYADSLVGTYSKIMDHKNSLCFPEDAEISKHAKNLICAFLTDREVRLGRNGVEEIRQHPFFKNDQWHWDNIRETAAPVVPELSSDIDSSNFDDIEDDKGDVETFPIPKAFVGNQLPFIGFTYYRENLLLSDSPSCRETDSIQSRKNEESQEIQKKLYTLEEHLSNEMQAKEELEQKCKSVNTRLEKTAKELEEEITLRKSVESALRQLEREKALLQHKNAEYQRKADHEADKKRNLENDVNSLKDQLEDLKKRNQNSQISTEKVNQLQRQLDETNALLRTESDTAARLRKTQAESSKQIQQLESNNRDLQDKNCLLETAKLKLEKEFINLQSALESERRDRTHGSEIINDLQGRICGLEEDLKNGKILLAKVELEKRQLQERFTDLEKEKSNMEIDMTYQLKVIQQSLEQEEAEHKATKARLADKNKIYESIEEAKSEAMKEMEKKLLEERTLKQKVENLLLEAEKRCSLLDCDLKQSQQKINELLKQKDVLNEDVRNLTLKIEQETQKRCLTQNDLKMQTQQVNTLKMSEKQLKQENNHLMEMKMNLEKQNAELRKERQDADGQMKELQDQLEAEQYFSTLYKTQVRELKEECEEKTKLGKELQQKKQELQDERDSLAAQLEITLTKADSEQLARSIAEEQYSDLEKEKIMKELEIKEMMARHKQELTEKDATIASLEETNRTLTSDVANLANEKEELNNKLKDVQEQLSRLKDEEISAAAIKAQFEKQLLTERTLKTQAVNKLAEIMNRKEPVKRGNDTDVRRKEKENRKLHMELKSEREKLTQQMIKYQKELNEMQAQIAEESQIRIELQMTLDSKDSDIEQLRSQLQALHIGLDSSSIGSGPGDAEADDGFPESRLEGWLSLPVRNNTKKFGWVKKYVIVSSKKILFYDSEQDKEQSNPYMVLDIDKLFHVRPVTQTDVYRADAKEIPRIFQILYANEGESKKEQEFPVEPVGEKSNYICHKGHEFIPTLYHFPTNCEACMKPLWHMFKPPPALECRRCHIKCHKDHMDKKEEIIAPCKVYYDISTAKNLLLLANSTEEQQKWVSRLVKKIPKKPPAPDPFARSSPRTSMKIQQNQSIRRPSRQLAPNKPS

[8] = molecular target: T3, Cytoplasmic tyrosine-protein kinase BMX (Homo sapiens) (UniProt P51813); assay: Inhibition of BMX (unknown origin) at 30 uM by microfluidic mobility shift assay relative to control; procedure, shortened: as §1
T3 sequence (whole entry): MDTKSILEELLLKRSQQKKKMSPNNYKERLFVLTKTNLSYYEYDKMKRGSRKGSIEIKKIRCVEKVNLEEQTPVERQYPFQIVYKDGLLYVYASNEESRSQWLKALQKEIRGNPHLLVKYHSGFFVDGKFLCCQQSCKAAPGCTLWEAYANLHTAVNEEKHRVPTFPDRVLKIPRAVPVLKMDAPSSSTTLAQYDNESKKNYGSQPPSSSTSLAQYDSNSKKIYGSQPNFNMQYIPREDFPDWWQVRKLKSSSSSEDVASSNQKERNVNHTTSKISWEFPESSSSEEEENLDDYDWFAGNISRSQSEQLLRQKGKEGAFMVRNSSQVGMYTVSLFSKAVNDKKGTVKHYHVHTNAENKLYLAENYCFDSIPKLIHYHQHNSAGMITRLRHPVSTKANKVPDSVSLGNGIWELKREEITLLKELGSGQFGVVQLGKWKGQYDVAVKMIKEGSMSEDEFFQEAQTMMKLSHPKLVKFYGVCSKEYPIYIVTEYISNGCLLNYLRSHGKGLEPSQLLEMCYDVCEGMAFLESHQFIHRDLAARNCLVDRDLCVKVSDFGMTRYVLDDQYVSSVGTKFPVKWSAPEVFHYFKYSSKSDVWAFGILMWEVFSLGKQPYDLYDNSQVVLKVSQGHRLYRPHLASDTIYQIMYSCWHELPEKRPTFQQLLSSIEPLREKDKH

Chain of Fibroblast growth factor receptor 2 (Homo sapiens), P21802 [N549H] (P21802 whole entry N549H): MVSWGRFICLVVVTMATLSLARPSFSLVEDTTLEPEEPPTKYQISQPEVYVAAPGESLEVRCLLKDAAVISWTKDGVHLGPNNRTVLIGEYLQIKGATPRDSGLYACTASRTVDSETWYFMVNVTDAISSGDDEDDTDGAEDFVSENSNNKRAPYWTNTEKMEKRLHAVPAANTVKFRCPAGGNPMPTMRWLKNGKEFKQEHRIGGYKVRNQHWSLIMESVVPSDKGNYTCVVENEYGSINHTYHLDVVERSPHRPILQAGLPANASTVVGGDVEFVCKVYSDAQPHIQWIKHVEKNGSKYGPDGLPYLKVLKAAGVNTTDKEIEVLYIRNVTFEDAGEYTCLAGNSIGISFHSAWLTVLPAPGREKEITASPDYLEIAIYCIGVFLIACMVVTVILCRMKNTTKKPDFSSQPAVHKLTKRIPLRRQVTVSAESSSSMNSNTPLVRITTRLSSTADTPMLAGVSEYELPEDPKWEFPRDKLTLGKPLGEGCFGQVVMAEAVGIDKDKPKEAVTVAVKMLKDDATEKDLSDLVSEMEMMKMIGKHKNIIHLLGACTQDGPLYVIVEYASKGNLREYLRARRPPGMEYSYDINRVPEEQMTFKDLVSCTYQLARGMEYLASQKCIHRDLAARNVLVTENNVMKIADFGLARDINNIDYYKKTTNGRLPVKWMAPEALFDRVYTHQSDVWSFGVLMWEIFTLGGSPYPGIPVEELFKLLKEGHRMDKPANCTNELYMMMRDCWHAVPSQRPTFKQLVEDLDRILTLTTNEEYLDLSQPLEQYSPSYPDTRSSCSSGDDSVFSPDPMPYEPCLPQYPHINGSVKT

inhibition [1] [%]	inhibition [2] [%]	inhibition [3] [%]	inhibition [4] [%]	inhibition [5] [%]	inhibition [6] [%]	inhibition [7] [%]	inhibition [8] [%]	SMILES
20	95	4	89	14	45	99	0	c1ccc(C2CCNC3(CCN(c4ncnc5[nH]cnc45)CC3)C2)cc1 (racemic)
22	98	8	99	8	22	98	8	c1ccc(CC2CCNC3(CCN(c4ncnc5[nH]cnc45)CC3)C2)cc1 (racemic)
15	47	3	0	12	56	78	12	c1ccc(CC2CCC3(CCN(c4ncnc5[nH]cnc45)CC3)NC2)cc1 (racemic)
